# Data from PMC8148075 (Acta Pharmaceutica Sinica. B, 2020).
# Peptide text beside a SMILES is read from it. * marks the point of attachment. Cbz = O=C(OCc1ccccc1)*; CH2F = FC*
# What was measured:
# [1] = tested on: LC3B-II, P62, ATG3, ATG5, ATG7; assay: Western blot of autophagy proteins in ESCC cells; type: cell-based, human; settings: ECa109 and EC9706 cells
# ECa109 cells [2] = assay: Annexin V-FITC/PI flow cytometry apoptosis assay, ECa109; type: cell-based, human; settings: ECa109, CQ 20 μmol/L alone, 72 h, Fig. 5D
# [3] = Toxicity evaluation in xenograft mice; type: in vivo, athymic BALB/c male nude mice; settings: for HCT / HGB / MCH / MCHC / MCV / MPV / PLT / RBC / RDW / WBC: blood of xenograft mice, end of treatment; for Toxicity to nude mice (overall): therapeutic doses: SFN 5 mg/kg, CQ 60 mg/kg i.p. every other day, two weeks
# NRF2, HO-1 = assay: Western blot of NRF2; type: cell-based, human; settings: ECa109 and EC9706 cells
# EC9706 cells [4] = assay: Annexin V-FITC/PI flow cytometry apoptosis assay, EC9706; type: cell-based, human; settings: EC9706, CQ 20 μmol/L alone, 72 h, Fig. 5D
# [5] = tested on: LC3, P62, NRF2, HO-1, BCL-2, BAX, cleaved-caspase 9; assay: Western blot of tumor tissues from xenograft mice; type: in vivo, athymic BALB/c male nude mice; settings: SFN 5 mg/kg, Fig. 7G
# How it was run: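 Male athymic BALB/c nude mice, 4–6 weeks old, received 1 × 10⁷ ECa109 cells in 0.2 mL PBS s.c. in the right flank. […] Excised tumors were stored at −80 °C and immunoblotted (ECL detection), n = 3.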
# Het-1A cells = assay: CCK-8 cell proliferation assay, Het-1A; type: cell-based; settings: Homo sapiens
# ECa109 cells [6] = assay: Clonogenic assay, ECa109; type: cell-based, human
# How it was run: (§1)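 Cells in RPMI-1640 with 10% FBS at 37 °C, 5% CO2, seeded at 1 × 10³ cells/well in 6-well plates. Exposed to test compound (0, 5, 10 μmol/L) and grown 7 days. Colonies rinsed with PBS three times, fixed in 4% paraformaldehyde for 20 min, stained with 1% crystal violet for 30 min, then counted. Three independent experiments.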
# ECa109 xenografts = assay: ECa109 xenograft in nude mice, anti-tumor efficiency; type: in vivo, athymic BALB/c male nude mice; settings: ECa109 xenograft tumors, Fig. 7D
# How it was run: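 Male athymic BALB/c nude mice (4–6 weeks old, acclimatised 1 week) received 1 × 10^7 ECa109 cells in 0.2 mL PBS subcutaneously into the right flank. At 90–120 mm3, mice were randomised (n = 5): saline, test compound 5 mg/kg, autophagy inhibitor 60 mg/kg, or combination, i.p. every other day for two weeks. Paraffin sections of fixed tumours were TUNEL-stained; brown positive cells were counted per 1500 tumour cells.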
# EC9706 cells [7] = assay: Clonogenic assay, EC9706; type: cell-based, human
# How it was run: as §1
# [8] = tested on: cleaved-caspase 9, BAX, BCL-2; assay: Western blot of apoptotic markers in ESCC cells; type: cell-based, human; settings: ECa109 and EC9706 cells, SFN 10 μmol/L, 0-24 h, Fig. 2B
# How it was run: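 ECa109 and EC9706 cells were exposed to 10 μmol/L test compound for 0, 3, 6, 12 and 24 h. Equal protein (30 μg) was separated by SDS-PAGE and transferred to nitrocellulose. Membranes were blocked in 5% skimmed milk for 2 h at room temperature, given primary antibody overnight at 4 °C and secondary antibody for 2 h. Detection by ECL, bands quantified by densitometry, n = 3.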
# EC9706 cells [9] = assay: CCK-8 cell proliferation assay, EC9706; type: cell-based, human; settings: for IC50: Homo sapiens
# How it was run: (§2)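 Cells were kept in RPMI-1640 with 10% FBS, penicillin and streptomycin at 37 °C and 5% CO2. They were seeded in 96-well plates and exposed to the test compound over graded concentrations (e.g., 0–80 μmol/L) for 24, 48 or 72 h, alone or with modulators. CCK-8 reagent was then added, and optical density was read after a further 4 h. n = 3.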
# [10] = tested on: mRFP-GFP-LC3 puncta (autophagosomes, autolysosomes); assay: mRFP-GFP-LC3 adenovirus autophagy flux, confocal microscopy; type: cell-based, human; settings: ECa109 and EC9706 cells, SFN 10 μmol/L or bafilomycin A1 100 nmol/L, 24 h, Fig. 3D
# How it was run: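 ECa109 and EC9706 cells (3 × 10⁵/well) were infected with mRFP-GFP-LC3 adenovirus for 48 h, then replated on glass-bottom dishes at 1 × 10⁴ cells/well. Treated with 10 μmol/L test compound or 100 nmol/L bafilomycin A1 for 24 h, fixed in 4% paraformaldehyde for 20 min and imaged by confocal microscopy. Yellow (green+red) puncta were scored as autophagosomes and red as autolysosomes, n = 3.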
# ECa109 cells [11] = assay: CCK-8 cell proliferation assay, ECa109; type: cell-based, human; settings: for IC50: Homo sapiens
# How it was run: as §2
# [12] = organ weight/body weight × 100, xenograft mice, SFN 5 mg/kg, CQ 60 mg/kg i.p.
smiles,measurement,setting,value
"CCN(CC)CCCC(C)Nc1ccnc2cc(Cl)ccc12 (stereo not shown) [CQ, chloroquine, reference compound]",Expression of LC3B-II and P62,"[1]; CQ 20 μmol/L alone, Fig. 3C",promoted expression LC3B-II and P62
same,Effect on cell apoptosis,ECa109 cells [2],no obvious effects on cell apoptosis
same,HCT,"[3]; SFN 5 mg/kg, CQ 60 mg/kg i.p.",43.05 ± 1.75%
same,HGB,"[3]; SFN 5 mg/kg, CQ 60 mg/kg i.p.",140.67 ± 6.31 g/L
same,MCH,"[3]; SFN 5 mg/kg, CQ 60 mg/kg i.p.",15.28 ± 0.28 pg
same,MCHC,"[3]; SFN 5 mg/kg, CQ 60 mg/kg i.p.",326.67 ± 4.50 g/L
same,MCV,"[3]; SFN 5 mg/kg, CQ 60 mg/kg i.p.",50.10 ± 0.78 fL
same,MPV,"[3]; SFN 5 mg/kg, CQ 60 mg/kg i.p.",6.52 ± 0.13 fL
same,PLT,"[3]; SFN 5 mg/kg, CQ 60 mg/kg i.p.",941.00 ± 45.99 × 10^9/L
same,RBC,"[3]; SFN 5 mg/kg, CQ 60 mg/kg i.p.",8.60 ± 0.38 × 10^12/L
same,RDW,"[3]; SFN 5 mg/kg, CQ 60 mg/kg i.p.",16.38 ± 0.08%
same,WBC,"[3]; SFN 5 mg/kg, CQ 60 mg/kg i.p.",4.71 ± 0.99 × 10^9/L
same,Toxicity to nude mice (overall),[3],no obvious toxicity
same,Effect of CQ on SFN-induced NRF2 in nucleus,"NRF2, HO-1; CQ 20 μmol/L combined with SFN 10 μmol/L, 48 h, Fig. 5F",markedly inhibited the activation of SFN to NRF2
same,Effect on cell apoptosis,EC9706 cells [4],no obvious effects on cell apoptosis
"C[S+]([O-])CCCCN=C=S (stereo not shown) [SFN, Sulforaphane]",Expression of LC3B-II and P62,"[1]; SFN 10 μmol/L, 0-24 h, Fig. 3A",increased LC3B-II and decreased P62
same,"Expression of ATG3, ATG5 and ATG7","[1]; SFN 10 μmol/L, 0-24 h, Fig. 4A",no changes
same,LC3B-II and P62 expression in tumors compared to control,[5],increased of LC3B-Ⅱ and decreased P62 expression
same,IC50,Het-1A cells; 48 h,34.1 ± 1.53 µM
same,IC50,Het-1A cells; 72 h,21.3 ± 1.33 µM
same,Effect on colony formation,"ECa109 cells [6]; ECa109, SFN 5 and 10 μmol/L, 7 days, Fig. 1C",significantly inhibited the colony formation
same,TUNEL positive cells in tumor tissue compared with control,ECa109 xenografts,large number of TUNEL positive cells
same,HCT,"[3]; SFN 5 mg/kg, CQ 60 mg/kg i.p.",42.62 ± 4.07%
same,HGB,"[3]; SFN 5 mg/kg, CQ 60 mg/kg i.p.",139.00 ± 13.78 g/L
same,MCH,"[3]; SFN 5 mg/kg, CQ 60 mg/kg i.p.",15.20 ± 0.65 pg
same,MCHC,"[3]; SFN 5 mg/kg, CQ 60 mg/kg i.p.",326.17 ± 3.82 g/L
same,MCV,"[3]; SFN 5 mg/kg, CQ 60 mg/kg i.p.",49.62 ± 0.55 fL
same,MPV,"[3]; SFN 5 mg/kg, CQ 60 mg/kg i.p.",6.62 ± 0.17 fL
same,PLT,"[3]; SFN 5 mg/kg, CQ 60 mg/kg i.p.",867.83 ± 134.68 × 10^9/L
same,RBC,"[3]; SFN 5 mg/kg, CQ 60 mg/kg i.p.",8.59 ± 0.83 × 10^12/L
same,RDW,"[3]; SFN 5 mg/kg, CQ 60 mg/kg i.p.",16.18 ± 0.08%
same,WBC,"[3]; SFN 5 mg/kg, CQ 60 mg/kg i.p.",4.18 ± 0.48 × 10^9/L
same,"Relative organ weight, heart",[3]; [12],0.63 ± 0.13%
same,"Relative organ weight, left kidney",[3]; [12],0.84 ± 0.19%
same,"Relative organ weight, liver",[3]; [12],6.74 ± 0.35%
same,"Relative organ weight, lung",[3]; [12],0.72 ± 0.19%
same,"Relative organ weight, right kidney",[3]; [12],0.98 ± 0.17%
same,"Relative organ weight, spleen",[3]; [12],0.79 ± 0.14%
same,Toxicity to nude mice (overall),[3],no obvious toxicity
same,Expression of NRF2 in nucleus,"NRF2, HO-1; SFN 5 and 10 μmol/L, Fig. 4B",increased the expression of NRF2 in nucleus
same,Effect on colony formation,"EC9706 cells [7]; EC9706, SFN 5 and 10 μmol/L, 7 days, Fig. 1C",significantly inhibited the colony formation
same,Level of cleaved-caspase 9,[8],increased the levels of cleaved-caspase 9 in a time-dependent manner
same,IC50,"EC9706 cells [9]; EC9706, 24 h",75.3 ± 1.88 µM
same,IC50,"EC9706 cells [9]; EC9706, 48 h",41 ± 1.7 µM
same,IC50,"EC9706 cells [9]; EC9706, 72 h",17.5 ± 1.24 µM
same,"Fluorescent puncta (yellow = autophagosomes, red = autolysosomes)",[10],many yellow puncta and red puncta
same,IC50,"ECa109 cells [11]; ECa-109, 24 h",47.4 ± 1.68 µM
same,IC50,"ECa109 cells [11]; ECa-109, 48 h",20.8 ± 1.32 µM
same,IC50,"ECa109 cells [11]; ECa-109, 72 h",15.2 ± 1.18 µM
"Cc1ccccc1C(=O)N1CCc2cc(-c3nc(NC(=O)Cc4ccc5c(c4)OCO5)sc3C)ccc21 [ML385, reference compound]",Expression of LC3B-II and P62,"[1]; ML385 20 μmol/L alone, Fig. 4D",inhibited LC3B-II and promoted P62 expression
same,Effect on colony formation,"ECa109 cells [6]; ECa109, ML385, 7 days, Fig. 4F",significantly inhibited cell viability and colony formation
same,Expression of NRF2 and HO-1,"NRF2, HO-1; ML385 5-30 μmol/L, Fig. 4C",decreased expression of NRF2 and HO-1 in a dose-dependent manner
same,Effect on colony formation,"EC9706 cells [7]; EC9706, ML385, 7 days, Fig. 4F",significantly inhibited cell viability and colony formation
same,Effect on cell viability (CCK-8),"EC9706 cells [9]; EC9706, ML385 0-200 μmol/L, 48 and 72 h, Fig. 4E",significantly inhibited cell viability
same,Effect on cell viability (CCK-8),"ECa109 cells [11]; ECa109, ML385 0-200 μmol/L, 48 and 72 h, Fig. 4E",significantly inhibited cell viability
"COC(=O)C[C@H](NC(=O)[C@H](C)NC(=O)[C@@H](NC(=O)OCc1ccccc1)C(C)C)C(=O)CF [Z-VAD-FMK, reference compound] (Cbz-Val-Ala-Asp(OMe)-CH2F)",Effect on cell proliferation (CCK-8),"EC9706 cells [9]; EC9706, Z-VAD-FMK 20 μmol/L alone, 48 h, Fig. 2C",no obvious effects on cell proliferation
same,Effect on cell proliferation (CCK-8),"ECa109 cells [11]; ECa109, Z-VAD-FMK 20 μmol/L alone, 48 h, Fig. 2C",no obvious effects on cell proliferation
"CO/C1=C\C(C)=C\[C@@H](C)[C@@H](O)[C@@H](C)C/C(C)=C/C=C/[C@H](OC)[C@@H]([C@@H](C)[C@@H](O)[C@H](C)[C@@]2(O)C[C@@H](O)[C@H](C)[C@@H](C(C)C)O2)OC1=O [bafilomycin A1, reference compound]","Fluorescent puncta (yellow = autophagosomes, red = autolysosomes)",[10],many yellow puncta
